ChEMBL document CHEMBL1149257, “Tetrasubstituted imidazole inhibitors of cytokine release: probing substituents in the N-1 position” (J Med Chem, 2004)

How the values were obtained:
[1] = target: Mitogen-activated protein kinase 14 (Homo sapiens, UniProt Q16539); assay: Inhibition of mitogen-activated protein kinase p38 alpha
Blood [2] = assay: Inhibition of LPS-induced TNFalpha production in human whole blood; assay type: functional, tissue-based
Procedure, shortened: (§1)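 Fresh blood from healthy human donors, preincubated 15 min at 37 °C, 5% CO2, with serially diluted compound in Cremophor EL/ethanol (1:1); 1% Cremophor EL/ethanol as control. Stimulated with LPS 1 μg/mL for 4 h at 37 °C, stopped on ice and centrifuged. TNFα and IL-1β in the supernatant measured by ELISA. IC50 from percent reduction versus control; mean of two independent experiments unless stated.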

Blood [3] = assay: Inhibition of LPS-induced IL1 beta production in human whole blood; assay type: functional, tissue-based; procedure, shortened: as §1
CYP2D6 = CYP2D6 (Homo sapiens, UniProt P10635); assay: Inhibition of human liver CYP2D6 at 10 uM; assay type: ADME
Procedure, shortened: (§2)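 Each isoform tested with the compound at a single concentration of 10 μM in phosphate buffer (pH 7.4) containing 0.1% DMSO; read out as percent inhibition of enzyme activity. Other conditions follow a previously reported protocol.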

CYP2C9 = CYP2C9 (Homo sapiens, UniProt P11712); assay: Inhibition of human liver CYP2C9 at 10 uM; assay type: ADME; procedure, shortened: as §2
CYP3A4 = CYP3A4 (Homo sapiens, UniProt P08684); assay: Inhibition of human liver CYP3A4 at 10 uM; assay type: ADME; procedure, shortened: as §2
CYP2C19 = CYP2C19 (Homo sapiens, UniProt P33261); assay: Inhibition of human liver CYP2C19 at 10 uM; assay type: ADME; procedure, shortened: as §2
CYP1A2 = target: T1, CYP1A2 (Homo sapiens, UniProt P05177); assay: Inhibition of human liver CYP1A2 at 10 uM; assay type: ADME; procedure, shortened: as §2
T1 sequence (P05177 whole entry): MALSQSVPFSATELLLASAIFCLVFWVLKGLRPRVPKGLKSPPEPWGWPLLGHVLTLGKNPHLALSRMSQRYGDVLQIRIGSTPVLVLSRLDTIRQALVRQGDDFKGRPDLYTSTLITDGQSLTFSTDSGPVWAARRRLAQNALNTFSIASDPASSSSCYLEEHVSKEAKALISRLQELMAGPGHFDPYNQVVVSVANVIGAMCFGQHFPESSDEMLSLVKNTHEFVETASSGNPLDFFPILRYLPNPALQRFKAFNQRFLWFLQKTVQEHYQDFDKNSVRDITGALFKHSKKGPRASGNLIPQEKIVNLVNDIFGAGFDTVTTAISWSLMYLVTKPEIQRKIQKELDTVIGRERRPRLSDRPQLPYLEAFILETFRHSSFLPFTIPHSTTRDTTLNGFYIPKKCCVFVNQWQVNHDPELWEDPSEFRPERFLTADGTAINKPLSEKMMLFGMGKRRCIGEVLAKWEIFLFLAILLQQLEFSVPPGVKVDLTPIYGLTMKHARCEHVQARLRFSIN

CYP3A4, sequence (P08684 whole entry): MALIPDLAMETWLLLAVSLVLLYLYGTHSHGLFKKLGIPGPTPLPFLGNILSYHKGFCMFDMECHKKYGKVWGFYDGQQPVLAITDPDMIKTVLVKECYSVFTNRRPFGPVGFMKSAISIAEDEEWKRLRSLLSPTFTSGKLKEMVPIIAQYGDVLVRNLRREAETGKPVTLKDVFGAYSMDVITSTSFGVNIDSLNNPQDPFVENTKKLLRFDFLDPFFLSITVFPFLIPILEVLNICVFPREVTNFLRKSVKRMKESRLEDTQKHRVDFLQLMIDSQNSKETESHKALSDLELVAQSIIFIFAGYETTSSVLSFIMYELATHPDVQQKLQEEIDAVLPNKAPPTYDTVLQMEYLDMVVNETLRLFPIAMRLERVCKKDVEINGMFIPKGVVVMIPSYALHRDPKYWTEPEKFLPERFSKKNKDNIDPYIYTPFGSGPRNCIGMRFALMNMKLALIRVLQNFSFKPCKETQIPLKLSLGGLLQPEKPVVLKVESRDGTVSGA
CYP2C9, sequence (P11712 whole entry): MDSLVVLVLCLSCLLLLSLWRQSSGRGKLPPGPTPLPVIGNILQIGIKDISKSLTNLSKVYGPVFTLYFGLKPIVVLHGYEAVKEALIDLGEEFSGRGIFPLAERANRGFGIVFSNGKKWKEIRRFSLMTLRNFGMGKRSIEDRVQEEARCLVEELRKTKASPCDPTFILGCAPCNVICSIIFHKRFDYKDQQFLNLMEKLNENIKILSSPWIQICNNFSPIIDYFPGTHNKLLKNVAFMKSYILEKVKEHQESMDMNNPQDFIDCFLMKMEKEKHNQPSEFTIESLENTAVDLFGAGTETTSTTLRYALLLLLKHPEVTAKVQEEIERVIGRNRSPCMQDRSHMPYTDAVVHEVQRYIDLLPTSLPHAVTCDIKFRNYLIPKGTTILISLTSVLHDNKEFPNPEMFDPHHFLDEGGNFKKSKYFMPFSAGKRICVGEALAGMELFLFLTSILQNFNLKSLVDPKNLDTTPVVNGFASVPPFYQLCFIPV
CYP2C19, sequence (P33261 whole entry): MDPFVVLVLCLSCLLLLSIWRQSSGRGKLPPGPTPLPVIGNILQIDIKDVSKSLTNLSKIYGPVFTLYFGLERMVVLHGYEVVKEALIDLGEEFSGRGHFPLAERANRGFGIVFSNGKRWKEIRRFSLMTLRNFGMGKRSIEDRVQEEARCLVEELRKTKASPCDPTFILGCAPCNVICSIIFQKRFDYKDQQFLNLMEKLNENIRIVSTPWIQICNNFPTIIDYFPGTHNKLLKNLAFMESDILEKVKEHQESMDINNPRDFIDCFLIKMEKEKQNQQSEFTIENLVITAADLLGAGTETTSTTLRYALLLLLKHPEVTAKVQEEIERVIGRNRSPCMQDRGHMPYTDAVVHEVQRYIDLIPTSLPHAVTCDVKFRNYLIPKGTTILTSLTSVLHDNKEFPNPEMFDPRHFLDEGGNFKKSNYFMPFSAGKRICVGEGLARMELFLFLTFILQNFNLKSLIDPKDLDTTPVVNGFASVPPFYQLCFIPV
Mitogen-activated protein kinase 14, sequence (Q16539 whole entry): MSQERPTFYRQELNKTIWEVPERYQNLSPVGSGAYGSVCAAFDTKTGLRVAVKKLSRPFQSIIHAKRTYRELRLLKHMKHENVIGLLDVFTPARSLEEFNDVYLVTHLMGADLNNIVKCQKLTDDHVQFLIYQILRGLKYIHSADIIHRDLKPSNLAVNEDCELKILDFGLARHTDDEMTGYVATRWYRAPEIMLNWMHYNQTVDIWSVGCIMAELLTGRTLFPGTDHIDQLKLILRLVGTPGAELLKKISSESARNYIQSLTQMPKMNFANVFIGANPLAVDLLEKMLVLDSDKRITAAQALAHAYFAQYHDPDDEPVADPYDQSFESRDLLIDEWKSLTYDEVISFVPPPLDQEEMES
CYP2D6, sequence (P10635 whole entry, canonical isoform): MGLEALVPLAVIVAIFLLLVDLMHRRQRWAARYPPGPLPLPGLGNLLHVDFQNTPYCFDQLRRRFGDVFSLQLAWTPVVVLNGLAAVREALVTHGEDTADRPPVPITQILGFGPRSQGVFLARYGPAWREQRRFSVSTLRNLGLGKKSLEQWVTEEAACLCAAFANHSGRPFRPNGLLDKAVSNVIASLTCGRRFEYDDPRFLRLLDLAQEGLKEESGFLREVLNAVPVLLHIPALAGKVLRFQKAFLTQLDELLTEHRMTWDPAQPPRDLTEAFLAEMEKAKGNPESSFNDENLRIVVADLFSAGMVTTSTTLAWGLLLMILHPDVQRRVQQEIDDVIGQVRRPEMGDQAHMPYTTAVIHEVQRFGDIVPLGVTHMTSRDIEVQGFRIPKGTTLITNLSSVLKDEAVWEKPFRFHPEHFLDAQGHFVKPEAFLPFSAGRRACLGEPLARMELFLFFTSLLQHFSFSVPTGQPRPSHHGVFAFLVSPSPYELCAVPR

| Compound | IC50 [1] | further results |
| --- | --- | --- |
| C#CCOCCn1c(SC)nc(-c2ccc(F)cc2)c1-c1ccnc(NC(C)=O)c1 | 0.666 µM | IC50 (Blood [2]): 40 µM; IC50 (Blood [3]): 13.9 µM |
| CSc1nc(-c2ccc(F)cc2)c(-c2ccnc(NC(C)=O)c2)n1CCN1CCCCC1 | 1.34 µM | inhibition at 10 µM (CYP2D6): 77.5%; inhibition at 10 µM (CYP2C9): 5%; inhibition at 10 µM (CYP3A4): 97%; inhibition at 10 µM (CYP2C19): 41%; inhibition at 10 µM (CYP1A2): 12%; IC50 (Blood [2]): > 10 µM; IC50 (Blood [3]): > 10 µM |
| COCCn1c(SCCC(=O)N2CCOCC2)nc(-c2ccc(F)cc2)c1-c1ccnc(NC(C)=O)c1 | 0.46 µM |  |
| COCCCn1c(SCc2ccc([S+](C)[O-])cc2)nc(-c2ccc(F)cc2)c1-c1ccnc(NC(C)=O)c1 (stereo not given) | 1.31 µM |  |
| COCCCn1c(SC)nc(-c2ccc(F)cc2)c1-c1ccnc(NC(C)=O)c1 | 0.205 µM | IC50 (Blood [2]): 17.8 µM; IC50 (Blood [3]): 18.2 µM |
| C=CCOCCn1c(SC)nc(-c2ccc(F)cc2)c1-c1ccnc(NC(C)=O)c1 | 1.85 µM | IC50 (Blood [2]): > 100 µM; IC50 (Blood [3]): 48.5 µM |
| CC(=O)NCCn1c(SCc2ccc([S+](C)[O-])cc2)nc(-c2ccc(F)cc2)c1-c1ccnc(NC(C)=O)c1 (stereo not given) | > 10 µM |  |
| CC(=O)Nc1cc(-c2c(-c3ccc(F)cc3)nc(SCc3ccc([S+](C)[O-])cc3)n2CCN2CCCCC2)ccn1 (stereo not given) | 4.43 µM |  |
| CSc1nc(-c2ccc(F)cc2)c(-c2ccnc(NC(C)=O)c2)n1CCO | 0.398 µM | IC50 (Blood [2]): 35.8 µM; IC50 (Blood [3]): 33.2 µM |
| CC(=O)Nc1cc(-c2c(-c3ccc(F)cc3)nc(SCc3ccc([S+](C)[O-])cc3)n2CC(C)O)ccn1 (stereo not given) | > 10 µM |  |
| CSc1nc(-c2ccc(F)cc2)c(-c2ccnc(NC(C)=O)c2)n1CCCO | 0.813 µM | IC50 (Blood [2]): 20.5 µM; IC50 (Blood [3]): 13.8 µM |
| CSc1nc(-c2ccc(F)cc2)c(-c2ccnc(NC(C)=O)c2)n1CCCN1CCOCC1 | 6.28 µM |  |
| CSCCn1c(SC)nc(-c2ccc(F)cc2)c1-c1ccnc(NC(C)=O)c1 | 0.431 µM | IC50 (Blood [2]): 44.2 µM; IC50 (Blood [3]): 36.4 µM |
| CC(=O)Nc1cc(-c2c(-c3ccc(F)cc3)nc(SCc3ccc([S+](C)[O-])cc3)n2C2CC(C)(C)NC(C)(C)C2)ccn1 (stereo not given) | > 10 µM |  |
| CSc1nc(-c2ccc(F)cc2)c(-c2ccnc(NC(C)=O)c2)n1CCN1CCOCC1 | 2.03 µM | IC50 (Blood [2]): > 10 µM; IC50 (Blood [3]): > 10 µM |
| CC(=O)Nc1cc(-c2c(-c3ccc(F)cc3)nc(SCCCC(=O)N3CCOCC3)n2CCO)ccn1 | 2 µM |  |
| COCCn1c(SC)nc(-c2ccc(F)cc2)c1-c1ccnc(NC(C)=O)c1 | 0.218 µM | inhibition at 10 µM (CYP2D6): 3.5%; inhibition at 10 µM (CYP2C9): 23.5%; inhibition at 10 µM (CYP3A4): 62%; inhibition at 10 µM (CYP2C19): 70.5%; inhibition at 10 µM (CYP1A2): 0%; IC50 (Blood [2]): 32.8 µM; IC50 (Blood [3]): 30.5 µM |
| CSc1nc(-c2ccc(F)cc2)c(-c2ccnc(NC(C)=O)c2)n1CCOCCO | 8.48 µM | inhibition at 10 µM (CYP2D6): 0%; inhibition at 10 µM (CYP2C9): 18.5%; inhibition at 10 µM (CYP3A4): 38%; inhibition at 10 µM (CYP2C19): 19%; inhibition at 10 µM (CYP1A2): 0%; IC50 (Blood [2]): > 100 µM; IC50 (Blood [3]): > 100 µM |
| CC(=O)Nc1cc(-c2c(-c3ccc(F)cc3)nc(SCc3ccc([S+](C)[O-])cc3)n2CCCN2CCOCC2)ccn1 (stereo not given) | > 10 µM |  |

More lines, main results first:

| IC50 [1] | Compound | further results |
| --- | --- | --- |
| > 10 µM | COCCCn1c(SCCC(=O)N2CCOCC2)nc(-c2ccc(F)cc2)c1-c1ccnc(NC(C)=O)c1 |  |
| 2.38 µM | CSCCn1c(SCc2ccc([S+](C)[O-])cc2)nc(-c2ccc(F)cc2)c1-c1ccnc(NC(C)=O)c1 (stereo not given) |  |
| 7.29 µM | CSc1nc(-c2ccc(F)cc2)c(-c2ccnc(NC(C)=O)c2)n1CCNC(C)=O |  |
| > 10 µM | C=CCOCCn1c(SCc2ccc([S+](C)[O-])cc2)nc(-c2ccc(F)cc2)c1-c1ccnc(NC(C)=O)c1 (stereo not given) |  |
| > 10 µM | CCOC(=O)N1CCC(n2c(SC)nc(-c3ccc(F)cc3)c2-c2ccnc(NC(C)=O)c2)CC1 |  |
| 4.97 µM | C#CCOCCn1c(SCc2ccc([S+](C)[O-])cc2)nc(-c2ccc(F)cc2)c1-c1ccnc(NC(C)=O)c1 (stereo not given) |  |
| 8.69 µM | CSc1nc(-c2ccc(F)cc2)c(-c2ccnc(NC(C)=O)c2)n1CC(C)O (stereo not given) |  |
| 3.73 µM | CSc1nc(-c2ccc(F)cc2)c(-c2ccnc(NC(C)=O)c2)n1CC1COC(C)(C)O1 (stereo not given) |  |
| 2.51 µM | CC(=O)Nc1cc(-c2c(-c3ccc(F)cc3)nc(SCCC(=O)N3CCOCC3)n2CCO)ccn1 |  |
| 2.41 µM | CSc1nc(-c2ccc(F)cc2)c(-c2ccnc(NC(C)=O)c2)n1CCN(C)C |  |
| 2.24 µM | CC(=O)Nc1cc(-c2c(-c3ccc(F)cc3)nc(SCc3ccc([S+](C)[O-])cc3)n2CCO)ccn1 (stereo not given) |  |
| 9.5 µM | CC(=O)Nc1cc(-c2c(-c3ccc(F)cc3)nc(SCCC(=O)N3CCOCC3)n2CCCO)ccn1 |  |
| 4.1 µM | COC(Cn1c(SC)nc(-c2ccc(F)cc2)c1-c1ccnc(NC(C)=O)c1)OC |  |
| 0.15 µM | COCCn1c(SCc2ccc([S+](C)[O-])cc2)nc(-c2ccc(F)cc2)c1-c1ccnc(NC(C)=O)c1 (stereo not given) |  |
| 5.85 µM | CC(=O)Nc1cc(-c2c(-c3ccc(F)cc3)nc(SCc3ccc([S+](C)[O-])cc3)n2C)ccn1 (stereo not given) |  |
| > 10 µM | CC(=O)Nc1cc(-c2c(-c3ccc(F)cc3)nc(SCc3ccc([S+](C)[O-])cc3)n2CCOCCO)ccn1 (stereo not given) |  |
